Measurements from ChEMBL document CHEMBL1138680, “Phenoxyphenyl pyridines as novel state-dependent, high-potency sodium channel inhibitors” (J Med Chem, 2004).

Tests used:
[1] = Ratio between Kr to Ki; type: functional
[2] = biological target: Sodium channel protein type 2 subunit alpha (Rattus norvegicus) (UniProt P04775); assay: Dissociation constant for binding to inactivated state of rat brain NaIIa (rNav1.2) -B2 cell line stably expressed in HEK293 Cells
[3] = biological target: Sodium channel protein type 2 subunit alpha, Nav1.2 (Rattus norvegicus) (UniProt P04775); assay: Dissociation constant for binding to resting state of rat brain NaIIa (rNav1.2) -B2 cell line stably expressed in HEK293 Cells
Rattus norvegicus [4] = organism: Rattus norvegicus; assay: Inhibition of native TTX-R sodium currents in acutely dissociated rat dorsal root ganglion (DRG); type: functional
Summary of the method: (§1)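 Acutely dissociated neurons from newborn Sprague Dawley rat pups were plated on poly-D-lysine and recorded for up to two weeks. The HEK-293 fractional-response protocol was used, but with a 1-s depolarizing prepulse and a 5-ms hyperpolarizing gap. Fractional responses were collected at three or more concentrations per drug. Ki came from a logistic fit of the partial concentration–inhibition curves.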

Rattus norvegicus [5] = organism: Rattus norvegicus; assay: Inhibition of native TTX-S sodium currents in acutely dissociated rat dorsal root ganglion (DRG); type: functional; summary of the method: as §1

Row | Compound | Ratio [1] | Ki [2] | kR [3] | Inhibition activity (Rattus norvegicus [4]) | Inhibition activity (Rattus norvegicus [5])
1 | NC(=O)N/N=C/c1ccc(Oc2ccc(F)cc2)cc1 | 100 | 0.35 µM | 34 µM | 0.26 µM | 0.25 µM
2 | NC(=O)c1cc(N2CCOCC2)cc(-c2ccc(Oc3ccc(F)cc3)cc2)n1 | 94 | 0.12 µM | 11.6 µM | 0.1 µM | 0.06 µM
3 | Cc1cc(OCCN2CCCCC2)cc(-c2ccc(Oc3ccc(F)cc3)cc2)n1 | 362 | 0.17 µM | 63.4 µM | 0.08 µM | 0.14 µM
4 | COc1cc(C(N)=O)nc(-c2ccc(Oc3ccc(F)cc3)cc2)c1 | 24 | 0.36 µM | 87.7 µM |  | 
5 | NC(=O)c1cccc(-c2ccc(Oc3ccc(F)cc3)cc2)n1 | 252 | 0.09 µM | 24.2 µM | 0.27 µM | 0.1 µM
6 | NC(=O)c1ccnc(-c2ccc(Oc3ccc(F)cc3)cc2)c1 |  | 2.64 µM |  |  | 
7 | COc1cc(C(=O)NCCN(C)C)nc(-c2ccc(Oc3ccc(F)cc3)cc2)c1 | 90 | 0.25 µM | 23 µM | 1.56 µM | 0.18 µM
8 | NC(=O)c1cccnc1-c1ccc(Oc2ccc(F)cc2)cc1 | 5 | 13.4 µM | 63.7 µM |  | 
9 | Nc1nnc(-c2cccc(Cl)c2Cl)c(N)n1 [LAMOTRIGINE] |  |  |  | 103 µM | 38.4 µM
10 | NC(=O)N1c2ccccc2C=Cc2ccccc21 [CARBAMAZEPINE] |  |  |  | 111 µM | 28 µM
11 | O=C(NCCN1CCCCC1)c1ccc(-c2ccc(Oc3ccc(F)cc3)cc2)nc1 | 180 | 0.59 µM | 107 µM | 1.56 µM | 1 µM
12 | NC(=O)c1ccc(-c2ccc(Oc3ccc(F)cc3)cc2)nc1 |  | 3.75 µM |  |  | 
13 | O=C(NCCN1CCCCC1)c1cccc(-c2ccc(Oc3ccc(F)cc3)cc2)n1 | 154 | 0.02 µM | 4.3 µM | 0.06 µM | 
14 | Cc1cc(N(C)C)cc(-c2ccc(Oc3ccc(F)cc3)cc2)n1 | 122 | 0.386 µM | 47.1 µM | 0.34 µM | 0.53 µM
15 | O=C(NCCN1CCCCC1)c1cncc(-c2ccc(Oc3ccc(F)cc3)cc2)c1 | 68 | 0.15 µM | 10.5 µM |  | 
